Nine compounds from ChEMBL document CHEMBL1828506, “New fluorine-containing hydrazones active against MDR-tuberculosis” (Eur J Med Chem, 2011) can be followed below.

In general, MIC refers to the lowest concentration found to suppress growth. Lower therefore signals a more susceptible organism. A word on the IC50: it is the midpoint of a concentration-inhibition curve. Read a low IC50 as inhibition by little substance.

In brackets after ≈: the same amount, converted by molar mass.

Test [1] concerns Mycobacterium tuberculosis. The test can be described thus: Antimycobacterial activity against Mycobacterium tuberculosis H37Rv ATCC 27294 after 28 days by colony forming unit determination. The format is functional. The note with it: H37Rv ATCC 27294, 672 h. The method, boiled down: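 Compounds added to Sula liquid medium as DMSO solutions (DMSO at most 2%), incubated at 37 °C for 28 days. MIC is the lowest concentration giving visible growth inhibition. Activity was confirmed by CFU counts after subculture onto drug-free Löwenstein-Jensen solid medium.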

Test [2] has as its system Mycobacterium kansasii. The test can be described thus: Antimycobacterial activity against Mycobacterium kansasii CNTC My 235/80 after 7 days. Type of test: functional. The note with it: CNTC My 235/80, 168 h.
The subject of test [3] is Mycobacterium kansasii. As to the kind of experiment: Antimycobacterial activity against Mycobacterium kansasii CNTC My 235/80 after 21 days. The format is functional. The note with it: CNTC My 235/80, 504 h.
For test [4], the system named is Mycobacterium avium. As to the kind of experiment: Antimycobacterial activity against Mycobacterium avium CNTC 330/88 after 21 days. Type of test: functional. The note with it: CNTC 330/88, 504 h.
In test [5] the test system is Mycobacterium kansasii. As to the kind of experiment: Antimycobacterial activity against Mycobacterium kansasii CNTC My 235/80 after 14 days. Type of test: functional. The note with it: CNTC My 235/80, 336 h.
The subject of test [6] is Mycobacterium kansasii. As to the kind of experiment: Antimycobacterial activity against Mycobacterium kansasii CNTC 6509/96 after 14 days. The format is functional. The note with it: CNTC 6509/96, 336 h.
The subject of test [7] is Mycobacterium kansasii. The test can be described thus: Antimycobacterial activity against Mycobacterium kansasii CNTC 6509/96 after 21 days. Type of test: functional. The note with it: CNTC 6509/96, 504 h.
Test [8] deals with Mycobacterium kansasii. As to the kind of experiment: Antimycobacterial activity against Mycobacterium kansasii CNTC 6509/96 after 7 days. The format is functional. The note with it: CNTC 6509/96, 168 h.
Test [9] in a line: Selectivity index, ratio of IC50 for human HepG2 cells to MIC for Mycobacterium tuberculosis H37Rv ATCC 27294. The format is functional.
The test system of test [10] is SH-SY5Y. The test can be described thus: Cytotoxicity against human SH-SY5Y cells measured after overnight incubation by MTT assay. Type of test: cell-based. A digest of the protocol: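 SH-SY5Y neuroblastoma cells in phenol-red-free DMEM with 10% FCS, 2 mM L-glutamine, gentamycin and 1% NEAA, 7.5 × 10³ per well. After 24 h at 37 °C, overnight compound exposure in serum-free medium. MTT readout (OD540 minus OD620) against untreated controls; IC50 from dose-response curves. Two independent experiments.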
(In general: Tetrazolium dyes change colour on reduction, which living cells bring about.)

Test [11] has as its system HepG2. The test can be described thus: Cytotoxicity against human HepG2 cells measured after overnight incubation by MTT assay. Type of test: cell-based. A digest of the protocol:
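HepG2 cells in phenol-red-free RPMI-1640 with 10% FCS, 2 mM L-glutamine and gentamycin, seeded at 5 × 10³ per well. After 24 h at 37 °C, cells were exposed overnight to compound in serum-free medium. MTT (2 mg/mL) for 4 h, formazan dissolved in DMSO, read as OD540 minus OD620. % cytotoxicity versus untreated controls; IC50 taken from dose-response curves. Two independent experiments, 4–8 parallel measurements.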

The subject of test [12] is PBMC. The test can be described thus: Cytotoxicity against human PBMC measured after overnight incubation by MTT assay. Type of test: cell-based. The method, boiled down:
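Freshly prepared human PBMC in phenol-red-free RPMI-1640 with 10% FCS, 2 mM L-glutamine and gentamycin, 2.0 × 10⁵ cells per well. After 24 h at 37 °C, overnight compound exposure in serum-free medium. MTT for 4 h, formazan in DMSO, OD540 minus OD620. % cytotoxicity versus controls; IC50 from dose-response curves. Two independent experiments.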

In test [13] the test system is Mycobacterium avium. The test can be described thus: Antimycobacterial activity against Mycobacterium avium CNTC 330/88 after 14 days. The format is functional. The note with it: CNTC 330/88, 336 h.

Turning to `CCn1cc(C(=O)O)c(=O)c2cc(F)c(N3CCN(/C=N/NC(=O)c4ccc(C(F)(F)F)cc4)CC3)cc21`, the MIC in test [1] was 5 µg/mL (≈ 9.37 µM); in [2] it was 2 µM (≈ 1.07 µg/mL); in test [3], 8 µM (≈ 4.27 µg/mL); in [4], 500 µM (≈ 267 µg/mL); in test [5] it was 4 µM (≈ 2.13 µg/mL); in test [6] it was 4 µM (≈ 2.13 µg/mL). Besides, the minimum inhibitory concentration (MIC) in test [7] was 8 µM (≈ 4.27 µg/mL); in [8], 2 µM (≈ 1.07 µg/mL); in test [13] it was 500 µM (≈ 267 µg/mL). Moreover, in test [9], the “Selectivity Index” value is listed as 3.98. Also, the IC50 in [10] was 107 µM; in test [11], above 37.3 µM; in test [12], 262 µM.

Regarding `CCn1cc(C(=O)O)c(=O)c2cc(F)c(N3CCN(/C=N/NC(=O)c4ccc(F)cc4)CC3)cc21`, the MIC in test [2] was determined as 16 µM (≈ 7.74 µg/mL); in test [3] it was 62.5 µM (≈ 30.2 µg/mL); in test [4], 250 µM (≈ 121 µg/mL); in test [5] it was 32 µM (≈ 15.5 µg/mL); in test [6] it was 62.5 µM (≈ 30.2 µg/mL); in [7] it was 62.5 µM (≈ 30.2 µg/mL). Moreover, the figures for the MIC in test [8] and in test [13] were 32 µM (≈ 15.5 µg/mL) and 125 µM (≈ 60.4 µg/mL), respectively. The values for the IC50 in test [11] and in test [12] were above 797 µM and above 331 µM, respectively.

Consider `CCn1cc(C(=O)O)c(=O)c2cc(F)c(N3CCN(/C=N/NC(=O)c4cccc(F)c4)CC3)cc21`, for which the MIC in test [1] is 6 µg/mL (≈ 12.4 µM); in [2] it was 16 µM (≈ 7.74 µg/mL); in test [3] it was 62.5 µM (≈ 30.2 µg/mL); in [4] it was 250 µM (≈ 121 µg/mL); in test [5], 32 µM (≈ 15.5 µg/mL); in [6], 16 µM (≈ 7.74 µg/mL). In addition, the MIC in test [7] was found to be 32 µM (≈ 15.5 µg/mL); in [8], 16 µM (≈ 7.74 µg/mL); in test [13], 125 µM (≈ 60.4 µg/mL). In addition, the “Selectivity Index” value in test [9] amounted to 31.67. Moreover, the IC50 was above 430 µM in test [10], above 393 µM in [11] and above 393 µM in test [12].

On to `O=C(N/N=C/NC(=O)c1cnccn1)c1ccc(C(F)(F)F)cc1`, for which the MIC in [2] is 250 µM (≈ 84.3 µg/mL); in test [3], 250 µM (≈ 84.3 µg/mL); in test [4], above 1000 µM; in [5] it was 250 µM (≈ 84.3 µg/mL); in [6], 500 µM (≈ 169 µg/mL); in test [7], 500 µM (≈ 169 µg/mL). For the same compound, the values for the minimal inhibitory concentration (MIC) in test [8] and in test [13] were 250 µM (≈ 84.3 µg/mL) and above 1000 µM, respectively. For the same compound, the IC50 in test [11] is above 624 µM.

In the case of `O=C(N/N=C/NC(=O)c1cnccn1)c1cccc(F)c1`, the MIC was 250 µM (≈ 71.8 µg/mL) in test [2]; above 500 µM in test [3]; above 500 µM in test [4]; 250 µM (≈ 71.8 µg/mL) in [5]; above 500 µM in test [6]; above 500 µM in test [7]. Further, the MIC in [8] is 250 µM (≈ 71.8 µg/mL); in test [13], above 500 µM. Moreover, the concentration for half-maximal inhibition (IC50) is above 130 µM in test [11] and above 305 µM in [12].

As to `Nc1ccc(C(=O)O)c(O)c1` [AMINOSALICYLIC ACID], the MIC in [1] is 0.2 µg/mL (≈ 1.31 µM); in [2] it was 125 µM (≈ 19.1 µg/mL); in [3], above 1000 µM; in test [4], 125 µM (≈ 19.1 µg/mL); in test [5], 1000 µM (≈ 153 µg/mL); in test [6], 125 µM (≈ 19.1 µg/mL). Besides, the MIC in test [7] was 500 µM (≈ 76.6 µg/mL); in [8] it was 32 µM (≈ 4.9 µg/mL); in [13], 32 µM (≈ 4.9 µg/mL).

Consider `O=C(O)c1cn(C2CC2)c2cc(N3CCNCC3)c(F)cc2c1=O` [CIPROFLOXACIN], for which the MIC in test [1] amounted to 0.5 µg/mL (≈ 1.51 µM); in test [2], 1 µM (≈ 0.331 µg/mL); in [3] it was 2 µM (≈ 0.663 µg/mL); in test [4], 62.5 µM (≈ 20.7 µg/mL); in test [5], 2 µM (≈ 0.663 µg/mL); in test [6], 1 µM (≈ 0.331 µg/mL). Besides, the MIC in test [7] turned out to be 2 µM (≈ 0.663 µg/mL); in test [8] it was 1 µM (≈ 0.331 µg/mL); in test [13] it was 62.5 µM (≈ 20.7 µg/mL). For the same compound, the “Selectivity Index” value in [9] is reported as 333.33. In addition, the IC50 in [10], in [11] and in test [12] was above 500 µM each time.

Turning to `NNC(=O)c1ccncc1` [ISONIAZID], the minimum inhibitory concentration (MIC) was 0.01 µg/mL (≈ 0.0729 µM) in test [1]; 250 µM (≈ 34.3 µg/mL) in [2]; above 250 µM in [3]; above 250 µM in test [4]; above 250 µM in test [5]; 4 µM (≈ 0.549 µg/mL) in [6]. The MIC was 4 µM (≈ 0.549 µg/mL) in test [7], 2 µM (≈ 0.274 µg/mL) in test [8] and above 250 µM in test [13]. The IC50 in test [11] was above 1000 µM; in [12], 4670 µM.

Turning to `NC(=O)c1cnccn1` [PYRAZINAMIDE], the MIC in test [2] is 500 µM (≈ 61.6 µg/mL); in test [3], above 1000 µM; in test [4] it was above 1000 µM; in test [5], above 1000 µM; in [6], 1000 µM (≈ 123 µg/mL); in test [7], 1000 µM (≈ 123 µg/mL). Also, the results for the MIC in test [8] and in [13] were 125 µM (≈ 15.4 µg/mL) and 500 µM (≈ 61.6 µg/mL), respectively.
